The source of these data is ChEMBL document CHEMBL1136151, “Suzuki cross-coupling approaches to the synthesis of bioactive 3-substituted and 5-substituted-4-methoxy-6-methyl-2-pyrones” (Bioorg Med Chem Lett, 2003).

Assay type in all cases: functional
In one test the test system is Staphylococcus aureus. Description: Antimicrobial activity against Staphylococcus aureus was determined after 96 hours of incubation. The method in brief:
(§1)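 Disk diffusion: cellulose disks loaded with test compound and placed on bacterial plates, with an EtOH control disk. Incubation 96 h. Read-out is the radius (mm) of the inhibition zone.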

For test [1], the system named is Botrytis cinerea. Description: Percent growth of Botrytis cinerea after 72 hours of incubation. Details: concentration or dose not given beside the values. Put shortly: (§2)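 Fungal plate assay: pyrone dissolved in absolute EtOH at 10mg/mL and pipetted 2 cm offset from the centre of the plate containing the organism. EtOH alone served as control. Growth is recorded as percentage of the organism after 72 h and after 7 days of incubation.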

Test [2] relates to Fusarium oxysporum. Description: Percent growth of Fusarium oxysporum after 7 days of incubation. Details: concentration or dose not given beside the values. The method in brief: as §2
In test [3] the test system is Aspergillus niger. Description: Percent growth of Aspergillus niger after 7 days of incubation. Details: concentration or dose not given beside the values. The method in brief:
as §2

In the next test the test system is Saccharomyces cerevisiae. Description: Antimicrobial activity against Saccharomyces cerevisiae was determined after 48 hours of incubation. Put shortly:
(§3)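 Disk diffusion on yeast plates: cellulose disks carrying test compound, with an EtOH control. Incubation 48 h. The inhibition zone radius is recorded in mm.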

Test [4] deals with Thanatephorus cucumeris. Description: Percent growth of Rhizoctonia solani after 7 days of incubation. Details: concentration or dose not given beside the values. Put shortly: as §2
The test system of another test is Candida albicans. Description: Antimicrobial activity against Candida albicans was determined after 48 hours of incubation. The method in brief:
as §3

The test system of a further test is Bacillus subtilis. Description: Antimicrobial activity against Bacillus subtilis was determined after 96 hours of incubation. Put shortly: as §1
In a further test the test system is Escherichia coli. Description: Antimicrobial activity against Escherichia coli was determined after 96 hours of incubation. Put shortly: as §1
Test [5] deals with Globisporangium ultimum. Description: Percent growth of Pythium ultimum after 72 hours of incubation. Also noted: concentration or dose not given beside the values. Put shortly:
as §2

Test [6] relates to Fusarium oxysporum. Description: Percent growth of Fusarium oxysporum after 72 hours of incubation. Details: concentration or dose not given beside the values. Put shortly:
as §2

Test [7] deals with Aspergillus niger. Description: Percent growth of Aspergillus niger after 72 hours of incubation. Details: concentration or dose not given beside the values. Put shortly: as §2
Test [8] concerns Schizosaccharomyces pombe. Description: Antimicrobial activity against Schizosaccharomyces pombe was determined after 48 hours of incubation. The method in brief: as §3
Test [9] deals with Globisporangium ultimum. Description: Percent growth of Pythium ultimum after 7 days of incubation. Also noted: concentration or dose not given beside the values. Put shortly: as §2
In test [10] the test system is Botrytis cinerea. Description: Percent growth of Botrytis cinerea after 7 days of incubation. Details: concentration or dose not given beside the values. Put shortly: as §2
For test [11], the system named is Thanatephorus cucumeris. Description: Percent growth of Rhizoctonia solani after 72 hours of incubation. Details: concentration or dose not given beside the values. The method in brief: as §2

As for `CCC/C=C/c1cc(C)oc(=O)c1`, the Activity with Staphylococcus aureus amounted to 20 mm; in the test with Saccharomyces cerevisiae it was 0 mm; with Candida albicans, 16 mm; in the test with Bacillus subtilis it was 16 mm; in the test on Escherichia coli, 19 mm; in test [8], 28 mm. In addition, the Growth in the test on Botrytis cinerea [1] stood at 47%; in the test on Fusarium oxysporum [2], 45%; with Aspergillus niger [3] it was 100%; in the test with Thanatephorus cucumeris [4], 100%; in the test with Globisporangium ultimum [5] it was 100%; with Fusarium oxysporum [6], 5%. In addition, the Growth is on record as more than 95% in the test with Aspergillus niger [7], 100% in the test with Globisporangium ultimum [9], 100% with Botrytis cinerea [10] and 49% with Thanatephorus cucumeris [11].
`COc1cc(=O)oc(C)c1-c1ccccc1`: the Activity with Staphylococcus aureus turned out to be 0 mm; in the test with Saccharomyces cerevisiae, 0 mm; in the test with Candida albicans, 0 mm; in the test with Bacillus subtilis, 6 mm; with Escherichia coli, 6 mm; in test [8], 0 mm. Besides, the Growth was 47% in the test on Botrytis cinerea [1]; 51% with Fusarium oxysporum [2]; more than 90% with Aspergillus niger [3]; 100% with Thanatephorus cucumeris [4]; 12% in the test on Fusarium oxysporum [6]; 71% with Aspergillus niger [7]. In addition, the Growth in the test with Botrytis cinerea [10] was determined as 100%; in the test with Thanatephorus cucumeris [11], 67%.
Turning to `Cc1cc(/C=C/c2ccccc2)cc(=O)o1`, the Activity with Staphylococcus aureus came to 0 mm; in the test on Saccharomyces cerevisiae, 0 mm; in the test on Candida albicans, 0 mm; in the test with Bacillus subtilis it was 18 mm; in the test with Escherichia coli, 17 mm; in test [8], 18 mm. The Growth is listed as 59% with Botrytis cinerea [1]; 100% with Aspergillus niger [3]; 100% with Thanatephorus cucumeris [4]; 100% in the test on Globisporangium ultimum [5]; 100% in the test with Aspergillus niger [7]; 100% in the test on Globisporangium ultimum [9]. The Growth with Botrytis cinerea [10] is 100%; in the test on Thanatephorus cucumeris [11] it was 47%.
For `COc1cc(=O)oc(C)c1/C=C/c1ccccc1`, the Activity with Staphylococcus aureus came to 0 mm; with Saccharomyces cerevisiae, 0 mm; in the test on Candida albicans it was 0 mm; with Bacillus subtilis, 6 mm; in the test with Escherichia coli, 6 mm; in [8], 0 mm. The Growth stood at 47% in the test on Botrytis cinerea [1]; 51% with Fusarium oxysporum [2]; 90% in the test with Aspergillus niger [3]; 100% in the test with Thanatephorus cucumeris [4]; 12% in the test on Fusarium oxysporum [6]; 71% with Aspergillus niger [7]. In addition, the Growth turned out to be 100% with Botrytis cinerea [10] and 67% in the test with Thanatephorus cucumeris [11].
On to `COc1ccc(-c2c(OC)cc(=O)oc2C)cc1`, for which the Activity with Staphylococcus aureus was 13 mm; with Saccharomyces cerevisiae, 0 mm; in the test on Candida albicans, 11 mm; in the test with Bacillus subtilis it was 14 mm; in the test with Escherichia coli, 5 mm; in test [8], 18 mm. In addition, the Growth with Botrytis cinerea [1] is reported as 53%; in the test with Fusarium oxysporum [2], 61%; in the test with Aspergillus niger [3], 90%; in the test on Thanatephorus cucumeris [4], 100%; in the test with Fusarium oxysporum [6] it was 11%; with Aspergillus niger [7] it was 85%. For the same compound, the values for the Growth in the test on Botrytis cinerea [10] and in the test on Thanatephorus cucumeris [11] were 100% and 69%, respectively.
On to `COc1cc(C)oc(=O)c1-c1cccc([N+](=O)[O-])c1`, for which the Activity in the test with Staphylococcus aureus is 0 mm; with Saccharomyces cerevisiae, 0 mm; with Candida albicans it was 0 mm; in the test on Bacillus subtilis it was 6 mm; in the test with Escherichia coli, 0 mm; in test [8], 0 mm. The Growth in the test on Fusarium oxysporum [2] came out at 60%; in the test on Aspergillus niger [3], 100%; in the test with Thanatephorus cucumeris [4], 100%; in the test on Globisporangium ultimum [5] it was 100%; with Fusarium oxysporum [6], 12%; with Aspergillus niger [7] it was 100%. Besides, the Growth with Globisporangium ultimum [9] and with Botrytis cinerea [10] was 100% in each case.
